# Reference: ChEMBL document CHEMBL1125734, “Antioxidant activity of probucol and its analogues in hypercholesterolemic Watanabe rabbits” (1991)
# Tests used:
# Assay type in all cases: functional
# [1] = species: Oryctolagus cuniculus; experiment: Compound was evaluated for the ability to lower total serum cholesterol levels in 4 Watanabe heritable hyperlipidemic (WHHL) rabbits on day 84.
# Outline: (§1)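 Modified WHHL rabbits (British half-lop × WHHL cross, homozygous LDL-receptor deficient), age 14 ± 1 weeks, fed 100 g/day rabbit chow repelleted with compound at 1% (wt/wt), content checked by HPLC; controls got plain chow (n = 10). Total serum cholesterol measured enzymatically on days 0, 28, 56 and 84; group mean ± SEM (mg/dL).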
# [2] = Molar content of compound in low-density lipoprotein (LDL) was obtained from the ratio of molecules to that of LDL particles.
# Outline: (§2)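 Day-84 plasma (EDTA) from rabbits fed 1% drug in chow. LDL isolated by sequential ultracentrifugation at d = 1.019–1.063 g/mL, brought back to the original serum volume, and drug measured by HPLC. Molecules per particle calculated from LDL protein, taking apoB (mw 500 000) as one copy per particle. Mean ± SEM.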
# [3] = species: Oryctolagus cuniculus; experiment: Percent atherosclerotic lesions in WHHL rabbits.
# Outline: (§3)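 WHHL rabbits (homozygous LDL-receptor deficient, British half-lop cross, 14 ± 1 weeks) fed 100 g/day chow containing 1% (wt/wt) drug for 84 days, then killed by iv pentobarbital. Aortas stained with Sudan IV; sudanophilic area in thoracic aorta quantified by digital image analysis from staining density. Values are percent lesion area per group.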
# [4] = species: Oryctolagus cuniculus; experiment: Compound concentration in serum.
# Outline: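 Rabbits fed 1% (wt/wt) drug in chow (100 g/day) for 84 days. Serum taken at sacrifice on day 84 and extracted with ether/ethanol; extract dried under N2, redissolved, and run on reverse-phase C18 HPLC in acetonitrile/water (85/15) at 1.5 mL/min with detection at 240 nm. Results given as μg/mL, mean ± SEM.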
# [5] = species: Oryctolagus cuniculus; experiment: Compound was evaluated for the ability to lower total serum cholesterol levels in 4 Watanabe heritable hyperlipidemic (WHHL) rabbits on day 0.; outline: as §1
# [6] = species: Oryctolagus cuniculus; experiment: Compound concentration in low-density lipoprotein (LDL).; outline: as §2
# [7] = species: Oryctolagus cuniculus; experiment: Prevention of Cu2+-induced lipid peroxidation of LDL.
# Outline: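 LDL (d 1.019–1.063 g/mL) isolated from each drug-fed rabbit at day 84 and dialyzed against PBS. Incubated with 5 μM CuSO4 (final) at 37 °C for 3 h; reaction stopped with EDTA. 50 μg LDL treated with TCA and 0.67% TBA at 90 °C for 30 min. TBARS read at 532 nm against an MDA standard curve (0–5 nmol).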
# [8] = species: Oryctolagus cuniculus; experiment: Compound was evaluated for the ability to lower total serum cholesterol levels in 4 Watanabe heritable hyperlipidemic (WHHL) rabbits on day 56.; outline: as §1
# [9] = species: Oryctolagus cuniculus; experiment: Compound was evaluated for the ability to lower total serum cholesterol levels in 4 Watanabe heritable hyperlipidemic (WHHL) rabbits on day 28.; outline: as §1
# [10] = species: Oryctolagus cuniculus; experiment: % atherosclerotic lesions in WHHL rabbits.; outline: as §3
# [11] = species: Oryctolagus cuniculus; experiment: Compound was evaluated for the ability to lower total serum cholesterol levels in 5 Watanabe heritable hyperlipidemic (WHHL) rabbits on day 56.; outline: as §1
# [12] = species: Oryctolagus cuniculus; experiment: Compound was evaluated for the ability to lower total serum cholesterol levels in 5 Watanabe heritable hyperlipidemic (WHHL) rabbits on day 28.; outline: as §1
# [13] = species: Oryctolagus cuniculus; experiment: Compound was evaluated for the ability to lower total serum cholesterol levels in 5 Watanabe heritable hyperlipidemic (WHHL) rabbits on day 0.; outline: as §1
# [14] = species: Oryctolagus cuniculus; experiment: Compound was evaluated for the ability to lower total serum cholesterol levels in 5 Watanabe heritable hyperlipidemic (WHHL) rabbits on day 84.; outline: as §1
Compound,Cholesterol Concentration [1] [mg/dL],Molar content (Molecules (LDL particle)-1) [2],Lesion [3] [%],Drug Conc (serum) [4] [µg/mL],Cholesterol Concentration [5] [mg/dL],Drug Conc (LDL) [6] [µg/mL],Lipid peroxidation (nM MDA (mg LDL)-1) [7],Cholesterol Concentration [8] [mg/dL],Cholesterol Concentration [9] [mg/dL],Lesion [10] [%],Cholesterol Concentration [11] [mg/dL],Cholesterol Concentration [12] [mg/dL],Cholesterol Concentration [13] [mg/dL],Cholesterol Concentration [14] [mg/dL]
CC(C)(Sc1cc(C(C)(C)C)c(O)c(C(C)(C)C)c1)Sc1cc(C(C)(C)C)c(O)c(C(C)(C)C)c1 [PROBUCOL],698,11.3,47,56,658,41,25,731,728,,,,,
CCCC(C)(Sc1cc(C(C)(C)C)c(O)c(C(C)(C)C)c1)Sc1cc(C(C)(C)C)c(O)c(C(C)(C)C)c1,782,6.2,,42,685,23,30,796,885,53,,,,
CCCCC(C)(Sc1cc(C)c(O)c(C(C)(C)C)c1)Sc1cc(C)c(O)c(C(C)(C)C)c1,,0.7,,6.4,,3,33,,,81,1079,1042,1005,1095
CC(C)(C)c1cc(SCSc2cc(C(C)(C)C)c(O)c(C(C)(C)C)c2)cc(C(C)(C)C)c1O,,20.3,,135,,65,16,,,39,766,905,890,734
